In all, about 360,000 compounds went through this assay and about 1,700 (0.47%) were called active. The sample as a whole holds a higher share of actives than the screen did. Unmarked numbers belong to inactive results.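 Rule for the calls: active = inhibition above its plate's cutoff, the mean of tested wells on that plate plus 3 SD (cut at about 29% in these data); inactive = the rest.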
The molecules below were run against Melanocortin receptor 4 (Homo sapiens) (UniProt P32245) (assay: MC4R antagonists of cAMP signaling, primary screen, cell-based, TR-FRET, antagonist arm of biased-ligand search (AID 540295;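 note: 0% = Melanotan II alone and 100% = Melanotan II plus saturating MCL0020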)). Conditions: MC4R-expressing cells, MTII-stimulated cAMP, LANCE TR-FRET; at 6.5 µM; active compounds read high.
Procedure, shortened: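 Material – human MC4R-expressing U2OS cells · Repeats – no replicates · Detection – TR-FRET with Eu-cAMP and labeled anti-cAMP, 671 nm · Times – compound 30 min, challenge 1 h, detection 1 h · Compound – single nominal compound dose of 6.5 µM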

Melanocortin receptor 4 (Homo sapiens), sequence (P32245 whole entry, looked up): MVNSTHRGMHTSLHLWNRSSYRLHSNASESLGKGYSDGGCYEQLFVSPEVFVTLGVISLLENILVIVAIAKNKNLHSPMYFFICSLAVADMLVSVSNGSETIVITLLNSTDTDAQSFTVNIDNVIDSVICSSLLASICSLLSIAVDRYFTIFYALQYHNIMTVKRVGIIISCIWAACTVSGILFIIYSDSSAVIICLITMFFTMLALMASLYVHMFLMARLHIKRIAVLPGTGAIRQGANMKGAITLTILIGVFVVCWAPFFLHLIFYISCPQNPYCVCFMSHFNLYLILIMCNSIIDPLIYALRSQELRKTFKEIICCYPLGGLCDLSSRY

| SMILES | inhibition |
| --- | --- |
| O=C(N/N=C/c1c(O)n(C2CC2)c(=S)[nH]c1=O)c1ccccc1Cl | 20.1% |
| O=C(NC(=S)N1C[C@H]2C[C@H](C1)c1cccc(=O)n1C2)c1ccc(F)cc1 | 7.13% |
| CCN1CCN(c2ccc([N+](=O)[O-])cc2C#N)CC1 | -10.7% |
| CC(=O)c1c(O)n(C2CCCCCC2)c(=O)[nH]c1=O | 2.26% |
| Cc1c(C(=O)O)cccc1-n1c(C)cc(/C=C2\C(=O)NC(=O)N(c3ccc4c(c3)OCO4)C2=O)c1C | 5.16% |
| Cc1cccc(N2C(=O)NC(=O)/C(=C\c3cnn(-c4ccccc4)c3)C2=O)c1 | 35.2% (active) |
| c1ccc(CCNC2CCCCCC2)cc1 | 17.4% |
| CC(C)c1c(CN(C)C(C)Cc2ccccc2)n(C)n(-c2ccccc2)c1=O (stereo not given) | 10.7% |
| COc1cccc(N2C(=O)NC(=O)/C(=C\c3ccc([N+](=O)[O-])s3)C2=O)c1 | 28.6% (active) |
| COc1cc(OC)cc(C2(C#N)CCN(C)CC2)c1 | 17% |

Source: PubChem BioAssay AID540295 (The Scripps Research Institute Molecular Screening Center, 2011)
